The source made the active and inactive calls. How the calls were made is not given here.
Key:
MCF7 [1] = assay: Growth inhibition of human MCF7 cells after 96 hrs by sulphorhodamine B assay; format: functional; details: MCF7, 96 h
In short: (§1)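 SRB growth assay; MCF7 and WI38 seeded 4000 cells/well, A549 2000 cells/well, attached overnight, then exposed to freshly made drug solutions (0.1 to 50 μM) for 96 h. Fixed with cold 10% TCA, stained with 0.4% SRB; absorbance at 540 nm as percent of untreated control, IC50 from mean absorbance.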

A549 = assay: Growth inhibition of human A549 cells after 96 hrs by sulphorhodamine B assay; format: functional; details: A549, 96 h; in short: as §1
[2] = biological target: T1, Histone deacetylase-like amidohydrolase (Alcaligenes sp. (strain DSM 11172) (Bordetella sp. (strain FB188))) (UniProt Q70I53); assay: Inhibition of Bordetella sp. (strain FB188) N-terminus His-tagged HDAH expressed in Escherichia coli BL21 (DE3) up to 100 uM; details: Alcaligenaceae bacterium FB188
T1 sequence (whole entry): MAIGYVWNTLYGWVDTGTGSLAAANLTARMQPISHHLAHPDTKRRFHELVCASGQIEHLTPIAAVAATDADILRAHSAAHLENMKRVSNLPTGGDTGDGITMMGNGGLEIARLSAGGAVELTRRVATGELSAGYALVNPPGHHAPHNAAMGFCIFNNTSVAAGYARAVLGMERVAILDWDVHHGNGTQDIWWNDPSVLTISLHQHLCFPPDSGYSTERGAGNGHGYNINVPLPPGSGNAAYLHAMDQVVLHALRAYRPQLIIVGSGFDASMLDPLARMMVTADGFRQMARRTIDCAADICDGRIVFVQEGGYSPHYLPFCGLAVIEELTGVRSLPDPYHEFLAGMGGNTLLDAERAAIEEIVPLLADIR
In short: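 Recombinant N-terminal His6-tagged HDAH from Bordetella strain FB188, expressed in E. coli BL21, purified on zinc-loaded His-Trap column, eluted with 500 mM imidazole, dialyzed into assay buffer (>98% pure by SDS-PAGE). Tested directly against compounds; thiols generated in situ from disulfides with TCEP.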

[3] = Growth inhibition of human WI38 cells after 96 hrs by sulphorhodamine B assay; format: cell-based; details: WI-38 cells; in short: as §1
Histone deacetylase 7 = biological target: T2, Histone deacetylase 7 (Homo sapiens, UniProt Q8WUI4); assay: Inhibition of human recombinant HDAC7 using Boc-lys(Ac)-AMC as substrate preincubated for 20 mins with substrate measured after 60 mins by fluorescence analysis
T2 sequence (Q8WUI4 whole entry): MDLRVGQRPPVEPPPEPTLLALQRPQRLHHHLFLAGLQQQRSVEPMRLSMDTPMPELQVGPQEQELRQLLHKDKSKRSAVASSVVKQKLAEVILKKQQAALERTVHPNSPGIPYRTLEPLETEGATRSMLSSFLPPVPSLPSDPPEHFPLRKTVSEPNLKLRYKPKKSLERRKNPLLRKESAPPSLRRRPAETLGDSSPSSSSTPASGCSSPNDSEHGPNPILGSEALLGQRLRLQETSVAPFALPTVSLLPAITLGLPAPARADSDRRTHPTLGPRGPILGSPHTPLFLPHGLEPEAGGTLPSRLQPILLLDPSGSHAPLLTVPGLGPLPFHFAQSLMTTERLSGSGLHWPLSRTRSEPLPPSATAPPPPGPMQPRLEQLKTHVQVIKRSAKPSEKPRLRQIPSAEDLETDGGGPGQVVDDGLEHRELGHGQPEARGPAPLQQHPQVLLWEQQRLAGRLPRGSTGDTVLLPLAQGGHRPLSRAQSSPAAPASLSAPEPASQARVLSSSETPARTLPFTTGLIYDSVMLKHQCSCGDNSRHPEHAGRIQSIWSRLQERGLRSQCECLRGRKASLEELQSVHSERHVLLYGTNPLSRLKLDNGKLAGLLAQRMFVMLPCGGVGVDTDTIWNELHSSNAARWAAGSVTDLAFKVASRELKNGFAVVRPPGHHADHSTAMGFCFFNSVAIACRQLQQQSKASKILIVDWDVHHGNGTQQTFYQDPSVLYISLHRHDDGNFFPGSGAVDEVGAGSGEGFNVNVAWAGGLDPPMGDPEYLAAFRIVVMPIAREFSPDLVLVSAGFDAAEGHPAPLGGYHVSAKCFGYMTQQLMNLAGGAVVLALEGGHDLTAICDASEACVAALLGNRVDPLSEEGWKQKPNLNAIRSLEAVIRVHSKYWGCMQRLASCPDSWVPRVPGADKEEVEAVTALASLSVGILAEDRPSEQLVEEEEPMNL

Histone deacetylase 1 = Histone deacetylase 1 (Homo sapiens, UniProt Q13547); assay: Inhibition of human recombinant HDAC1 using Boc-lys(Ac)-AMC as substrate preincubated for 20 mins with substrate measured after 60 mins by fluorescence analysis
Chain of Histone deacetylase 1 (Q13547 whole entry): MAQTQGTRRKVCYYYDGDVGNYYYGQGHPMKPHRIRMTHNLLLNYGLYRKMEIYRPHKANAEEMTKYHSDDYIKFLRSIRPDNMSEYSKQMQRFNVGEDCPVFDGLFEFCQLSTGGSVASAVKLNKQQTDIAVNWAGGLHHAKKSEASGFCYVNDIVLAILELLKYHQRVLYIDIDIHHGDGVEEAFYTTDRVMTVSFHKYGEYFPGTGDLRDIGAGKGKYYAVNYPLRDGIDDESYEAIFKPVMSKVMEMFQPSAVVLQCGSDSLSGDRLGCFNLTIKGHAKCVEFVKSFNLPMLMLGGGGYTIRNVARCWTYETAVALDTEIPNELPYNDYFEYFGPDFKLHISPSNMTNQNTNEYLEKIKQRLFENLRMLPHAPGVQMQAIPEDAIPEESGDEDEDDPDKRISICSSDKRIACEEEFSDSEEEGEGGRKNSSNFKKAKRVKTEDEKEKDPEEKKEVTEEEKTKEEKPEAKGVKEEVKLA

MCF7 [4] = assay: Selectivity index, ratio of GI50 for human WI38 cells to GI50 for human MCF7 cells; format: functional

N/N=C(\Cc1ccc(O)c(Br)c1)C(=O)NCCS
GI50 (MCF7 [1]): 3.42 µM | GI50 (A549): 33.4 µM | inhibition [2]: inactive | GI50 at 96 h [3]: 37.2 µM | IC50 (Histone deacetylase 7): 45 µM | IC50 (Histone deacetylase 1): 5 nM | RatioGI50 (MCF7 [4]): 10

— ChEMBL document CHEMBL2046381, “Defining the mechanism of action and enzymatic selectivity of psammaplin A against its epigenetic targets” (J Med Chem, 2012)
